MT stabilizer: microtubule stabilizers in HeLa cells, primary screen, imaging, high-content imaging | % tubulin-high responders, % at 10 µM | 0.83% of 200,000 active | HeLa tubulin immunostaining HCS, 24 h; share of cells brighter than vehicle mean+2SD;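 active = plate Z-score above 3 for both tubulin-high and condensed-nucleus cell shares, with cell loss under 80%, at 10 µM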;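 also: anti alpha tubulin signal scored within the nucleus-defined area of each cell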
ROMK mod: ROMK potassium channel modulators, primary screen, cell-based, thallium flux, MLSMR library; AID 1918, 2009; B-score at 10 µM; 2% of 130,000 active; ATP-sensitive inward rectifier potassium channel 1 (Homo sapiens), P48048; Tet-inducible ROMK, thallium flux fluorescence; actives lie on both sides;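 active = signal ratio slope over the read window, or its plate-corrected B-score, at least 3 SD from the plate mean, either direction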;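 also: B-score of the F/F0 ratio slope over 7 to 12 s after thallium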
Target sequence (P48048 whole entry, looked up): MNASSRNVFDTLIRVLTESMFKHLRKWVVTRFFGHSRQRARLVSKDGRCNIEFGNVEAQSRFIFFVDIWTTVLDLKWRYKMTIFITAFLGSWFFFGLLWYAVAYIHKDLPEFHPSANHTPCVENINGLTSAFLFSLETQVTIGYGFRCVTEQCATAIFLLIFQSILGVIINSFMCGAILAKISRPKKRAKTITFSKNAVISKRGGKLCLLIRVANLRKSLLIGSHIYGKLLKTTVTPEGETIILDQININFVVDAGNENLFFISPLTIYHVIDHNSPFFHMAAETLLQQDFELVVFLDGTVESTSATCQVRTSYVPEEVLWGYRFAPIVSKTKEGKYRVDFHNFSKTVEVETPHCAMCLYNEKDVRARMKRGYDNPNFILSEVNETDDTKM
b-catenin transl: modulators of beta-catenin nuclear translocation, primary screen, imaging, HeLa cells, immunofluorescence, high-content; AID 1665, 2009; nuclear translocation activity, % at 5 µM; 0.3% of 190,000 active;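 active = nuclear translocation activity above 50% at 5 µM, with a well cell count of 50 or more; inconclusive = wells under 50 cells across six images, flagged as toxic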;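 also: per-cell ratio of nuclear to cytoplasmic median beta-catenin stain intensity; plate controls were DMSO negative control for no effect and GSK-3 inhibitor IX positive control for full effect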
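System: HeLa cells, endogenous beta-catenin; compound dosing: 5 µM primary single dose, 0.1% DMSO, 0.02–20 µM confirmation series; incubation: 24 h compound exposure at 37°C, 5% CO2; signal: beta-catenin immunofluorescence imaging with DAPI; evaluation: % activation, nuclear-to-cytoplasmic median beta-catenin signal ratio per cell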
ROMK hit retest: ROMK channel modulator hit retest, confirmation, cell-based, thallium flux, duplicate, resupplied hits. shares compounds with ROMK mod. fluorescence ratio; hits give low values. normalized thallium flux (F/F0 slope) at 10 µM. 54% of 3,000 active. AID 1917, 2009;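 active = Flux at 10 µM at least 3 SD below or above vehicle control mean in one or both replicates; inconclusive = no clear call, values can overlap the other calls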
Numbers without * were called inactive; ? = inconclusive; · = no result given. The list is not random: actives were taken first. Their share in the collection is about 1.9%.

SMILES | MT stabilizer | ROMK mod | b-catenin transl | ROMK hit retest
Cc1ccc(C2Nc3ccccc3C(=O)N2Cc2ccco2)cc1 (configuration not stated) | 18* | -1.5 | 5 | ·
COc1ccc(C2C=C(c3ccc(C)cc3)Nc3ncnn32)cc1 (configuration not stated) | 5 | -2.5 | -4 | ·
O=c1[nH]cnc(O)c1C(c1ccc2c(c1)OCO2)c1c(O)nc[nH]c1=O | 4 | -0.085 | -5 | ·
CC(=O)c1c(O)c2ccccc2n(C)c1=O | 2 | -0.21 | -2 | ·
COc1ccc(OC)c(-n2c(SCC(=O)Nc3cccc(S(N)(=O)=O)c3)nc3ccccc3c2=O)c1 | · | · | 1 | ·
Cc1cc(C(=O)CSc2nnc(-c3cccs3)n2Cc2ccccc2)c(C)n1C | 2 | -1 | · | ·
O=C(NCC1CCCO1)c1cc(-c2ccco2)nc2ccccc12 (configuration not stated) | 4 | -0.77 | 0 | ·
O=[N+]([O-])c1ccc2c(c1)nc1n2CCN(c2ccccc2)C1 | · | · | -1 | 0.072
Cc1cc2ccccc2n1CCNC(=O)c1ccc(Br)o1 | 3 | · | -2 | ·
O=C(COC(=O)Cc1ccccc1F)Nc1ccc(F)cc1F | 2 | · | -6 | ·
CCCNC(=O)c1ccc2c(=O)n3c(-c4ccc(C)cc4)csc3nc2c1 | · | · | 0 | ·
O=C(CCn1c2c(c3ccccc31)CCCC2)NNC(=O)c1ccc(Cl)c([N+](=O)[O-])c1 | 3 | -0.016 | 1 | ·
CCOc1ccccc1NC(=O)c1nc[nH]c1C(=O)Nc1ccccc1OCC | 9 | 0.86 | · | ·
O=S(=O)(Nc1ccc2ccccc2n1)c1ccc2c(c1)CCO2 | · | · | -1 | ·
CCC1=NN2C(=N)/C(=C/c3c(C)nn(-c4ccccc4)c3Cl)C(=O)N=C2S1 | 3 | -3.1* | · | 0.047*
CC(=O)N1CCc2cc(Br)cc(S(=O)(=O)NCc3ccccn3)c21 | 5 | -7.4* | -1 | 0.085
CC(=O)Nc1cccc(OCc2ccc(S(=O)(=O)Cc3ccccc3)cc2)c1 | 2 | -0.031 | -3 | ·
CC(C)C(c1nnnn1Cc1ccccc1)N1CCN(Cc2ccc3c(c2)OCO3)CC1 (configuration not stated) | 4 | · | -1 | 0.056*
Cc1c(Cl)cccc1NC(=O)CNC(=O)c1ccccc1F | 3 | · | -2 | ·
COc1ccccc1Oc1ccccc1[N+](=O)[O-] | · | · | 0 | ·
COc1ccc(CCNC(=O)CN(c2cc([N+](=O)[O-])ccc2OC)S(C)(=O)=O)cc1OC | 3 | 1.3 | -3 | ·
COc1ccc(NC(=O)c2nc[nH]c2C(=O)N[C@@H](C)c2ccccc2)cc1 | · | · | 0 | ·
CN1CCN(c2nc(-c3cccnc3)nc3ccccc23)CC1 | 4 | -0.76 | 0 | ·
COc1ccc(C(=O)N(C)C2CCN(C)CC2)cc1S(=O)(=O)Nc1cc(Cl)ccc1Cl | · | · | -3 | ·
C=CCCC(=O)Nc1nc(C)c(-c2csc(Nc3ccc(Cl)cc3Cl)n2)s1 | 35 | · | 21 | ·
SMILES | MT stabilizer | ROMK mod | b-catenin transl | ROMK hit retest
O=C(c1cc(Sc2cccc(Cl)c2)nc2ccccc12)N1CCN(c2ccccn2)CC1 | 2 | -0.82 | 2 | 0.078
Cc1ccccc1NC(=O)c1ccc(-c2ccc(Cl)cc2Cl)o1 | 2 | 0.13 | · | ·
CC(C)(C)NC(=O)NC(=O)COC(=O)CNC(=O)c1cccc(F)c1 | 3 | -0.72 | 1 | ·
Cc1cc(C)cc(Nc2nc(-c3ccc(S(=O)(=O)N4CCCC4)cc3)cs2)c1 | 19* | 1.5 | 0 | ·
OCC(Cc1ccccc1)Nc1c2ccccc2nc2ccccc12 (configuration not stated) | 2 | -6.4* | 1 | 0.041*
CCOc1ccc(N2C(=O)CN(CC(=O)OC)C2=S)cc1 | 2 | 0.55 | -1 | ·
O=C(NCc1ccccc1)c1ccc(=O)[nH]n1 | 2 | 0.55 | -1 | 0.077
Nc1nc2ccccc2n1C(=O)c1ccccc1 | 3 | 2.1* | 1 | 0.076
O=C(NCc1ccco1)C1CC(c2ccccc2O)=NO1 (configuration not stated) | 8 | 3.6* | 6 | 0.078
COc1cc(NC(C)CCCN)c2ncccc2c1Oc1ccccc1 (configuration not stated) | 2 | -3.6* | 0 | 0.065*
COc1ccc(S(=O)(=O)c2cnc3ccc(OC)cc3c2N2CCC3(CC2)OCCO3)cc1 | 5 | · | -1 | 0.05*
CCOC(=O)C1(CC2CC2)CCN(Cc2cn[nH]c2-c2ccccc2)CC1 | · | -0.68 | 0 | ·
O=S(=O)(Cc1ccc(Cl)cc1)N1CCN(Cc2ccc3c(c2)OCO3)CC1 | · | · | 1 | ·
CCCCc1ccc(S(=O)(=O)NCCc2ccncc2)cc1 | 5 | · | -1 | 0.062*
CCOC(=O)c1[nH]c2ccccc2c1NC(=S)Nc1cccc(C)c1 | 6 | -0.14 | -1 | 0.077
COc1cccc(CC(=O)N2CCN(c3ccccc3[N+](=O)[O-])CC2)c1 | 5 | -0.99 | 4 | ·
O=C(NCc1nnc(SCc2ccc(F)cc2)n1-c1ccccc1)C12CC3CC(CC(C3)C1)C2 | 3 | -2.5* | 0 | 0.056*
COCCN(CCOC)S(=O)(=O)c1ccc(C(=O)Nc2ccc([N+](=O)[O-])cc2OC)cc1 | 10 | 0.49 | 1 | ·
O=C(NC1CCCCCC1)c1c2c(nc3ccccc13)CCN(Cc1ccccc1)C2 | 3 | -4.3* | -3 | 0.062*
COc1ccccc1C1C([N+](=O)[O-])=CC([N+](=O)[O-])=CN1C (configuration not stated) | 7 | -5* | -3 | 0.055*
COc1ccccc1CN(C)CC(=O)Nc1ccccc1-c1ccccc1 | 3 | 0.86 | 1 | ·
COc1ccc(Br)cc1/C=N/NC(=O)c1cc(OC)c(OC)c(OC)c1 | 10 | 0.047 | · | ·
O=C(COC(=O)c1cccc(NS(=O)(=O)c2ccc(F)c(F)c2)c1)NC(=O)NC1CCCC1 | 3 | · | -3 | ·
O=C(Nc1nc2ccccc2[nH]1)c1cccs1 | 4 | 1.4 | -1 | ·
O=C(CN1CCNCC1)NCCSc1ccc(Cl)cc1 | 1 | -2* | 4 | 0.068*
SMILES | MT stabilizer | ROMK mod | b-catenin transl | ROMK hit retest
COC(=O)c1cn(C(=O)OC)c2ccccc12 | 4 | -0.12 | 2 | ·
NC(=O)C1CCN(C(=O)c2ccc3c(=O)n(Cc4ccco4)c(SCC(=O)c4ccccc4)nc3c2)CC1 | 5 | 0.018 | -1 | ·
CCn1nnc(-c2ccc(N)cc2)n1 | 8 | -0.3 | 0 | ·
O=C(/C(=C/c1ccc(Cl)cc1)c1nc2ccccc2[nH]1)c1cccs1 | 28* | -5.4* | 7 | 0.057*
Cc1nnc2n(-c3ccccc3)c(=O)c3c4c(sc3n12)COC(C(C)C)C4 (configuration not stated) | 2 | 0.029 | -1 | ·
CC(NC(=O)/C(C#N)=C/c1cccs1)c1ccccc1 (configuration not stated) | 9 | -4.6* | -2 | 0.054*
O=C1/C(=C\Nc2ccc(OC(F)(F)F)cc2)CCN1c1ncccn1 | 1 | 2.9* | -7 | 0.083
